Read-outs that look alike come from different tables or passages of the source.

The conditions of data set [1]: canine, oral dosing 100 mg/kg; cited from earlier work.
For data set [2] the following is noted: mice, oral dosing 100 mg/kg; cited from earlier work.
The test system of data set [3] is CCRF-CEM (acute lymphoblastic leukemia). Put plainly: Alamar blue cytotoxicity assay, CCRF-CEM. In kind it is cell-based, human. To be noted: read-out: Growth inhibitory activity (IC50) CCRF-CEM. The method in brief: (§1)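 Suspension cells (CCRF-CEM; TEX in IMDM with L-glutamine, 15% FBS, SCF 20 ng/mL, IL-3 2 ng/mL, penicillin/streptomycin) were seeded at 10,000 cells/well 24 h before compound addition. Cultures were kept at 37 °C in humidified 5% CO₂. Viability was read with Alamar blue. IC50 is mean ± S.D. of n ≥ 3 biological replicates.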
(In general: Resazurin is reduced to fluorescent resorufin, in cell work by metabolically active cells.)

For data set [4], the system named is mice. Particulars: continuous oral dosing 100 mg/kg daily for over four weeks; cited from earlier work.
Data set [5] concerns DU-145 (prostate cancer). The experiment in a line: Alamar blue cytotoxicity assay, DU-145. In kind it is cell-based, human. To be noted: read-out: Growth inhibitory activity (IC50) DU-145; mean ± S.D.
Data set [6] relates to MCF-7 (breast adenocarcinoma). Put plainly: Alamar blue cytotoxicity assay, MCF-7. It counts as cell-based, human. The method in brief:
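MCF-7 cells were grown in MEM with 10% FBS, bovine insulin 0.01 mg/mL, penicillin and streptomycin at 37 °C in 5% CO₂. They were detached with trypsin-EDTA or TrypLE and seeded at 5,000 cells/well 24 h before dosing. Readout was Alamar blue reduction. IC50 is mean ± S.D. from n ≥ 3 biological replicates.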

In data set [7] the test system is NCI/ADR-RES (ovarian cancer; adriamycin-resistant). The experiment in a line: Alamar blue cytotoxicity assay, NCI/ADR-RES. In kind it is cell-based, human. To be noted: read-out: Growth inhibitory activity (IC50) NCI/ADR-RES; mean ± S.D. The procedure, abridged: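 Adherent NCI/ADR-RES cells were seeded at 5,000 cells/well 24 h prior to compound treatment and kept at 37 °C, 5% CO₂. Growth was measured by Alamar blue. IC50 values are mean ± S.D. over n ≥ 3 biological replicates.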

For data set [8], the system named is HL-60 (acute promyelocytic leukemia). Put plainly: Alamar blue cytotoxicity assay, HL-60. Particulars: read-out: Growth inhibitory activity (IC50) HL-60; mean ± S.D. It counts as cell-based, human.
For data set [9] the following is noted: cited from earlier work.
In data set [10] the test system is murine AML cell line B117H (cytarabine-resistant). Put plainly: Murine cytotoxicity assay, B117H. In kind it is cell-based. To be noted: Mus musculus, read-out: Growth inhibitory activity (IC50) B117H. The method in brief:
(§2)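 Murine AML lines were used: B117P and B140P from BXH-2 mice, which develop leukemia from an endogenous murine leukemia virus, and their counterparts B117H and B140H. Cells per well were 25,000 (B117P), 28,000 (B117H), 36,000 (B140P) and 44,000 (B140H) in 96-well format. IC50 values are mean ± S.D. from biological triplicate.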

The test system of data set [11] is murine AML cell line B117P. Put plainly: Murine cytotoxicity assay, B117P. In kind it is cell-based. Particulars: Mus musculus, read-out: Growth inhibitory activity (IC50) B117P. The method in brief: as §2
In data set [12] the test system is TEX cells. The experiment in a line: Intracellular ROS induction. In kind it is cell-based, human. To be noted: 100 µM, 30 min. The method in brief:
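TEX cells were seeded at 5 × 10⁵ cells/mL and incubated overnight at 37 °C, 5% CO₂. They were then exposed to test compound at 25 or 100 µM, with H₂O₂ 100 µM as positive control. CellROX Green (5 µM final) was added at once, followed by 30 min at 37 °C. Cells were washed twice in FACS buffer and 5 × 10⁴ events recorded. Median fluorescence was normalized to untreated control. Runs were in quadruplicate (H₂O₂ triplicate); mean ± S.D.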

Data set [13] has as its system murine AML cell line B140P. Put plainly: Murine cytotoxicity assay, B140P. It counts as cell-based. To be noted: Mus musculus, read-out: Growth inhibitory activity (IC50) B140P. The method in brief: as §2
Data set [14] deals with CD34+CD38− BM cells. Put plainly: Flow cytometry viability of CD34+CD38− bone marrow cells. In kind it is cell-based, human. Particulars: 25 µM, 12 h. The method in brief: (§3)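 Cells were plated at 1 × 10⁶ cells/mL with test compound (25 µM) or doxorubicin (0.5 µM) for 12 h (final DMSO 0.03%). Staining was CD34/CD38, then Annexin V/7-AAD, with over 5 × 10⁴ events. Viability is the unstained fraction, mean ± S.D. of n ≥ 3; unpaired t-tests.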

The subject of data set [15] is total bone marrow cell population. The experiment in a line: Flow cytometry viability of total bone marrow cells. In kind it is cell-based, human. To be noted: 25 µM, 12 h. The method in brief:
as §3

In data set [16] the test system is CD34+CD38− TEX cells. The experiment in a line: Flow cytometry viability of CD34+CD38− TEX cells. It counts as cell-based. To be noted: Homo sapiens, 12 h, read-out: cell viability of CD34+CD38− TEX cells. The procedure, abridged: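 TEX cells at 1 × 10⁶ cells/mL were dosed for 12 h at 37 °C, 20% O₂, 5% CO₂ (final DMSO 0.03% v/v). Test compound was given at 25, 15 or 2.5 µM; the doxorubicin reference at 2.5, 0.5 or 0.05 µM. Cells were stained for CD34/CD38 (10 min, 4 °C), then Annexin V-FITC/7-AAD (10 min, RT, dark). Over 5 × 10⁴ events were collected. Viable cells were double-negative. Values are mean ± S.D. of 3–5 biological replicates; unpaired t-test versus untreated.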

Data set [17] deals with total BM. Particulars: cited from earlier work.
The conditions of data set [18]: mouse plasma; cited from earlier work.
The nature of data set [19]: Measured LogD7.4. In kind it is physicochemical. To be noted: pH 7.4. The procedure, abridged:
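LogD at pH 7.4 was determined experimentally by liquid-liquid distribution chromatography, run by a contract analytical lab. Each value is the average of two measurements. The assay's measurable range is 1–5 log units.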

Data set [20] has as its system TEX cells. Put plainly: Alamar blue cytotoxicity assay, TEX. To be noted: Homo sapiens, 48 h, read-out: Growth inhibitory activity (IC50) TEX. It counts as cell-based, human. The procedure, abridged: as §1
Data set [21] deals with TEX cells. The experiment in a line: Methylcellulose clonal growth assay with TEX cells. In kind it is cell-based, human. Particulars: 2.5 µM; 11 d growth on methylcellulose. The method in brief: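 TEX cells were suspended in methylcellulose medium with penicillin (100 I.U./mL) and streptomycin (100 µg/mL) at a final 1.2 × 10⁴ cells/mL, i.e. 6,000 cells/well. Test compound, diluted in TEX medium, or DMSO (0.05%, control) was added. Cells were plated as technical triplicates and grown 11 d at 37 °C, 5% CO₂. Two people counted colonies independently at 10X. Values are the mean of 3 biological replicates ± S.D., with unpaired t-tests against DMSO.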

In data set [22] the test system is murine AML cell line B140H (cytarabine-resistant). The experiment in a line: Murine cytotoxicity assay, B140H. It counts as cell-based. To be noted: Mus musculus, read-out: Growth inhibitory activity (IC50) B140H. The procedure, abridged:
as §2

For data set [23], the system named is CD34+CD38− BM cells. Particulars: 5 µM for 18 hrs; cited from earlier work.
The conditions of data set [24]: mice, oral dosing 40 mg/kg; cited from earlier work.

By Cmax is commonly meant the highest concentration seen after dosing. For the molecule `C/C1=C\CC[C@@]2(C)O[C@@H]2[C@H]2OC(=O)[C@@H](CN(C)C)[C@@H]2CC1.O=C(O)/C=C/C(=O)O` [DMAPT, dimethylamino-parthenolide fumarate], the highest concentration (Cmax) in [1] is 61 µM; in data set [2], 25 µM. For the same molecule, the IC50 in data set [3] (mean ± S.D.) came to 1.9 ± 0.4 µM; in data set [5] it was 8.4 ± 4.5 µM; in data set [6] (read-out: Growth inhibitory activity (IC50) MCF-7, mean ± S.D.) it was 10.4 ± 1.2 µM; in [7] it was 12.3 ± 2.7 µM; in data set [8], 7.1 ± 0.4 µM. In addition, the toxicity to mice entry in data set [4] is listed as “no measurable toxicity”. Further, the “increase of water solubility versus PTL” value in [9] is given as ~ 1000 fold.
As a reminder, the viability is a read-out of living cells in per cent, often relative to untreated cells. Broadly, the chromatographic logD is a lipophilicity value derived from retention on a column. Lower therefore signals lower lipophilicity. In the case of `C=C1C(=O)O[C@H]2[C@H]1CC/C(C)=C/CC[C@@]1(C)O[C@@H]21` [PTL, Parthenolide], the IC50 in [10] was determined as 4.7 ± 1.6 µM; in data set [3] (Homo sapiens, CCRF-CEM), 4.7 ± 1.6 µM; in [11], 1.1 ± 0.2 µM; in [13], 5.8 ± 2.3 µM; in data set [6] (Homo sapiens, MCF7, read-out: Growth inhibitory activity (IC50) MCF-7), 9.7 ± 2.8 µM; in [20], 2.8 ± 0.2 µM. Besides, the IC50 in [22] turned out to be 3.4 ± 1.1 µM. Besides, the “induction of intracellular ROS (MFI normalized to untreated control)” value in data set [12] was determined as 1.6 fold. Also, in data set [14], the “toxicity to primitive CD34+CD38− BM cells” value was “no significant toxicity”. For the same molecule, the “reduction in total BM viability” value in [15] is given as 48%. The viability at 25 µM in data set [16] lay within 1 to 10%. The “toxicity to total BM” value in [17] (5 µM for 18 hrs) is listed as “non-toxic”. Moreover, the “overall BM toxicity” value in [17] (7.5 µM for 18 hrs) is “some overall BM toxicity”. Besides, the “plasma half-life t1/2” value in data set [18] is 1.6 h. The molecule further registered a chromatographic logD in data set [19] of 1.79. Moreover, the “Colonies (mean number ± S.D.)” value in data set [21] is reported as 2.6 ± 2.7. Further, in [23], the “toxicity to CD34+CD38− BM cells” value is recorded as “non-toxic”. Further, the concentration in serum result in data set [24] is “approximately 200 nM”.

The values above are taken from paper PMC4697833 (Bioorganic & medicinal chemistry, 2015).
